Experimental data gathered from unrelated publications.
Lines come from different studies, so protocols differ.
Target: Serine/threonine-protein kinase PAK 6 (PAK6, Homo sapiens, UniProt Q9NQU5)

Compound	assay	conditions	endpoint	value
COc1ncccc1-c1cnn2ccc(N3CCN(C(=O)OC(C)C)CC3)nc12	binding, competition with immobilised ligand	1 µM	remaining binding	97%
Nc1ncc(-c2nc(N3CCOCC3)nc(N3CCOCC3)n2)c(C(F)F)n1	binding, competition with immobilised ligand	10 µM	remaining binding	79%
Cn1cc(-c2cccc(N3CCc4c(sc5c4CC(C)(C)C5)C3=O)c2CO)cc(Nc2ccncn2)c1=O	enzyme activity, inhibitor	1 µM	inhibition	-7%
O=c1[nH]c2ccccc2n1C1CCN(Cc2ccc(-c3[nH]c4cc5ncnc5cc4nc3-c3ccccc3)cc2)CC1	cell-free assay	0.5 µM	remaining signal	109%
Cn1cc(-c2cc(F)cc(N3CCn4c(cc5c4CCCC5)C3=O)c2CO)cc(Nc2ccc(N3CCN(C4COC4)CC3)cn2)c1=O	enzyme activity, inhibitor	0.1 µM	inhibition	22%
Cc1nn(C)cc1-c1nc2c(N3CCN(Cc4ccc(Cl)cc4)CC3)c(Cl)cnc2[nH]1	binding, competition with immobilised ligand	1 µM	remaining binding	100%
COc1cc(Nc2ncc(F)c(Nc3ccc4c(n3)NC(=O)C(C)(C)O4)n2)cc(OC)c1OC	binding, competition with immobilised ligand	10 µM	inhibition	96%
Cn1cncc1[C@](O)(COc1ccc(C#N)cc1-c1ccc(OC(F)(F)F)cc1)c1ccc(C#N)cc1	cell-free assay, competition with immobilised ligand	1 µM	remaining binding	98%
